STEP block = blocks human striatal-enriched tyrosine phosphatase; P54829; actives 0.25% (n = 360,000); inhibition, % at 20 µM; recombinant STEP, OMFP fluorogenic substrate, fluorescence;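 active = inhibition at 20 µM, scaled per plate between control wells, above about 37%, limit read from the data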;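 also: 0% = DMSO with enzyme and substrate and 100% = substrate only without enzyme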
Target sequence (P54829 whole entry, looked up): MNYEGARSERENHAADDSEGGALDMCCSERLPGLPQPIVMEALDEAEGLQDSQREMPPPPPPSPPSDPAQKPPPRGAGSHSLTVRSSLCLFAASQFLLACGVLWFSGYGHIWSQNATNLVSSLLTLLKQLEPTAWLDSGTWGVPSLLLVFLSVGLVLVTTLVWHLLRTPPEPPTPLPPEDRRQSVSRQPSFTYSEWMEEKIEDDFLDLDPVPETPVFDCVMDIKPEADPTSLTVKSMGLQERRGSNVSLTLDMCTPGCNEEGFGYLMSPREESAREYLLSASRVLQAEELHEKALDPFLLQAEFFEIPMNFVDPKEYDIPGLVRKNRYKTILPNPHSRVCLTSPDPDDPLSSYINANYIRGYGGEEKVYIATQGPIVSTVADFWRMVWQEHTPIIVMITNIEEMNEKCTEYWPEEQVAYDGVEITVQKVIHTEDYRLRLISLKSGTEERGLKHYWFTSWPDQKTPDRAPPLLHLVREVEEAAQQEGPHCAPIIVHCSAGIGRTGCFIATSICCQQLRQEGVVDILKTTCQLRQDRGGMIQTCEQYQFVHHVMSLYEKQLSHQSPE
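System: isolated STEP enzyme; schedule: 20 min enzyme reaction at room temperature, protected from light; medium: Bis-Tris buffer pH 6.0, 2.5 mM DTT, 0.005% Tween 20; signal: fluorescence, 480/540 nm; dosing: single compound dose of 20 µM, 1% DMSO final; also added: OMFP substrate, 25 µM final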
HKDC1 inh = inhibitors of human hexokinase HKDC1; inhibition, % at 20 µM; recombinant HKDC1, G6PDH/diaphorase resazurin coupled fluorescence; Q2TB90; actives 0.16% (n = 340,000); AID 493160;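 active = inhibition above about 35% when tested at 20 µM, limit read from the data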;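 also: plate controls were DMSO wells with enzyme for no effect and DMSO wells lacking enzyme for full effect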
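Test system: recombinant HKDC1 (HK5) hexokinase enzyme, produced in-house / Doses: 20 µM test compound, 1% DMSO / Timing: 90 min, room temperature / Detection: G6PDH/diaphorase-coupled fluorescence, 1 mM NADP, 100 µM resazurin, 525/613 nm / Control set: DMSO wells with and without enzyme mix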
SUMO1-SIM PPI = alters human SUMO1 binding to SIM partners | actives 0.33% (n = 360,000) | inhibition, % at 20 µM | P63165 | SUMO1 binding to a labelled peptide, TR-FRET, 1 h; in the data active = inhibition above about 37%
LMPTP inh = blocks human LMPTP phosphatase | actives 0.22% (n = 360,000) | inhibition, % at 20 µM | recombinant LMPTP-A, OMFP fluorogenic substrate, fluorescence intensity | P24666;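 active = compounds that cut the enzyme signal by at least half of the control window in the single-dose screen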;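 also: plate controls were DMSO wells with enzyme plus substrate for no effect and substrate without enzyme for full effect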
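Material: LMPTP-A; amount: 0.625 nM enzyme; doses: single 20 µM dose; times: reaction 50 min, room temperature, dark; technique: fluorescence intensity of OMFP turnover product; benchmarks: no-enzyme and uninhibited controls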
DNMT1 block = blocks human DNA methyltransferase DNMT1 | P26358 | DNMT1 molecular beacon, Hinp1I cleavage, fluorescence | inhibition (reported as % activation of signal), % at 10 µM | actives 0.83% (n = 360,000); in the data active = inhibition above about 50%
Scp1 inh = blocks human Scp-1 phosphatase activity; Recombinant Scp1, phosphopeptide, malachite green phosphate absorbance; inhibition, % at 20 µM; actives 0.88% (n = 340,000); AID 493091;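 active = inhibition above about 50% at 20 µM, limit read from the data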;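 also: plate controls were DMSO wells with enzyme for no effect and wells lacking enzyme for full effect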
Target sequence (Q9GZU7 76-261 limits assumed): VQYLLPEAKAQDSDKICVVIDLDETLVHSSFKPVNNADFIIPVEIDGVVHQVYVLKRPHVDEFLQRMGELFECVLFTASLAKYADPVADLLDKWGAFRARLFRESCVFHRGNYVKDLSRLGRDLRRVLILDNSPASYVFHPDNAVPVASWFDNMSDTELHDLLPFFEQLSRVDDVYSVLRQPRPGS
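System: truncated SCP-1 phosphatase (76-261aa); medium: Tris acetate buffer pH 5.5 with MgCl2 and Tween-20; incubation: 45 min room-temperature reaction, 5 min colour, 30 min stabiliser; compound: single 20 µM dose, 1% DMSO; reagent: Phosphorylated 17-residue peptide substrate; read-out: % inhibition at 20 µM; technique: colorimetric free-phosphate detection, absorbance 630 nm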
Scp1 confirm = confirmation of human Scp-1 phosphatase inhibitors | shares compounds with Scp1 inh | recombinant SCP-1 catalytic domain, phosphate release, malachite green absorbance | inhibition, % at 20 µM | actives 61% (n = 2,500);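 also: plate controls were DMSO with enzyme for no effect and buffer wells lacking enzyme for full effect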
Scp-1 MG ctr = interferes with malachite green readout, flagging false Scp-1 hits; shares compounds with Scp1 inh; AID 540313; 2,500 tested, under 10 active; apparent inhibition (interference), % at 20 µM; Colorimetric interference counterscreen, malachite green absorbance 630 nm;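 also: compounds added after enzyme reaction finished so only phosphate colour detection is probed; plate controls were DMSO wells with completed Scp-1 reaction for no effect and substrate wells lacking enzyme for full effect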
Scp1 DSF = binds human Scp-1, shifting its melting temperature; actives 25% (n = 1,500); shares compounds with Scp1 inh; Recombinant SCP1, Sypro Orange thermal shift Tm; thermal shift relative to vanadate control, % at 40 µM;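 active = substances whose mean melting-temperature shift, as a percentage of the reference inhibitor's shift, reaches about 5.3%, limit read from the data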;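 also: 0% = Tm of DMSO wells and 100% = Tm with sodium orthovanadate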
DNMT1 confirm = confirmation of human DNMT1 inhibitors; shares compounds with DNMT1 block; DNMT1 molecular beacon HinP1I cleavage, fluorescence; inhibition, % at 10 µM; actives 8% (n = 2,300);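 active = average inhibition of at least 30% in the single-concentration confirmation test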
Beacon interf = shows spectral interference in the DNMT1 beacon assay. shares compounds with DNMT1 block. DNMT1 molecular beacon spectral interference counterscreen, fluorescence 485/520. activation (fluorescence interference), % at 10 µM. actives 1% (n = 2,300);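 active = activation of at least 30% at 10 µM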;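 also: DNMT1 catalytic domain with a HinP1I cleavage step and a FAM/dabcyl DNA beacon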
STEP inh conf = STEP (human) phosphatase inhibition, single concentration confirmation; actives 32% (n = 520); recombinant STEP, OMFP fluorogenic substrate, fluorescence; inhibition, % at 20 µM; shares compounds with STEP block; AID 623866; call rule not given here;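 also: 0% = enzyme with substrate plus DMSO and 100% = substrate without enzyme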
The depositor's hits bear a star; . = no result given. An excerpt weighted towards active compounds, which were near 1.8% of everything screened.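 The calls were made as follows, unless noted: active = inhibition of at least 30% at 20 µM; inactive = the rest.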

SMILES | STEP block | HKDC1 inh | SUMO1-SIM PPI | LMPTP inh | DNMT1 block | Scp1 inh | Scp1 confirm | Scp-1 MG ctr | Scp1 DSF | STEP inh conf | others
O=C(CSc1n[nH]c(-c2cccnc2)n1)Nc1ccccc1 | 0 | -5 | -2 | 0 | 0 | -11 | . | . | . | .
O=C(C=Cc1ccco1)c1ccco1 | 7 | 2 | 1 | 2 | 11 | 13 | . | . | . | .
CC(=O)N1CCOc2ccc(S(=O)(=O)NCc3ccc(F)cc3)cc21 | 73* | -1 | -2 | 22 | 26 | 62* | 50* | -16 | -9 | 30*
CCOCCC(=O)Nc1ccc2c(c1)c(=O)n(C)n2C/C=C/c1ccccc1 | -1 | . | 5 | 2 | 2 | . | . | . | . | .
Cc1ccc(NC(=O)CN2C(=O)S/C(=C\c3ccccn3)C2=O)cc1C | 0 | -6 | -3 | 1 | 27 | -2 | . | . | . | .
NC(=O)c1cc2ccccc2o/c1=N\NC(=O)c1ccccc1O | 99* | 6 | -3 | 75* | 2 | 103* | 79* | -3 | -12 | 90*
O=[N+]([O-])c1cccc(/C=N/n2c(-c3cccnc3)n[nH]c2=S)c1 | 4 | -8 | -6 | -2 | 3 | 3 | . | . | . | .
CCOc1ccc(C(=O)Nc2ccc(NC(=O)c3ccccc3)c(C)c2)cc1[N+](=O)[O-] | 44* | 6 | 11 | 5 | 29 | 78* | 59* | -18 | -19 | -6
O=C(NNC(=O)c1cc2cc3ccccc3nc2s1)c1cccc(Cl)c1 | 97* | 13 | -2 | 63* | 78* | 98* | 73* | -13 | -27 | 3 | DNMT1 confirm=2;Beacon interf=1
Cc1ccc(C)c(NC(=O)CCOc2ccccc2)c1 | 0 | -2 | 5 | -1 | -1 | -11 | . | . | . | .
O=C1CCCN1CCCNC(=S)Nc1cccc2ccccc12 | 55* | 2 | -1 | 2 | -11 | 5 | -16 | -18 | . | 6
CC(=O)N(CC(C)C(=O)O)c1c(I)cc(I)c(N)c1I (stereo not drawn) | -3 | 0 | 4 | -2 | 6 | -6 | . | . | . | .
O=c1oc(-c2ccccc2)nc2sc3c(c12)CCC3 | 6 | -1 | 1 | 38 | 96* | 59* | 34* | -18 | -20 | . | DNMT1 confirm=4;Beacon interf=5
Cc1ccc(C(=O)ONc2ccc(N=O)cc2)cc1 | 2 | 0 | 20 | 0 | 4 | -7 | . | . | . | .
COc1ccc([N+](=O)[O-])cc1NC(=O)CCS(=O)(=O)c1ccc(Br)cc1 | 8 | 0 | 2 | 0 | 79* | 95* | 62* | -18 | -4 | . | DNMT1 confirm=1;Beacon interf=2
CCOc1cccc(=O)c2c(C)n(-c3ccc(C(=O)O)cc3)c(C)c12 | 31 | 7 | 41* | 3 | 94* | 60* | 55* | -4 | 15* | . | DNMT1 confirm=2;Beacon interf=0
NS(=O)(=O)c1ccc(NC(=O)C2Cc3ccccc3CN2C(=O)c2ccco2)cc1 (stereo not drawn) | 3 | 1 | 14 | 15 | 59* | 61* | 66* | -7 | 7.9* | . | DNMT1 confirm=5;Beacon interf=3
C/C=C(\C)CN1CCC(n2nccc2NC(=O)CCOc2ccccc2)CC1 | -2 | -1 | 5 | -1 | 0 | 0 | . | . | . | .
N=C1S/C(=C\c2ccc(O)cc2)C(=O)N1c1ccc(F)cc1 | 78* | -4 | -4 | 69* | 20 | 78* | 52* | -13 | 19* | 12*
Cc1ccc(NC(=O)CNc2ccccc2CN(C)C2CCCCC2)cc1 | -2 | 7 | 9 | 1 | -1 | 3 | . | . | . | .
COc1cc(C(=O)Nc2ccc3c(c2)C(=O)c2ccccc2C3=O)cc(OC)c1OC | 74* | -7 | 2 | 47 | 66* | 88* | 42* | -8 | 0 | 19 | DNMT1 confirm=0;Beacon interf=-1
Cc1ccc(Cn2c(C(C)Nc3nc(-c4ccc(C)cc4)cs3)nc3cc(Cl)c(Cl)cc32)cc1 (stereo not drawn) | 78* | 11 | 110* | 24 | 78* | 61* | 56* | 2 | 4 | 26 | DNMT1 confirm=11;Beacon interf=5
O=C(N/N=C/c1ccc(OC(=O)c2cccs2)cc1)c1cccc(F)c1 | 43* | 34 | -2 | 68* | 64* | 95* | 77* | -16 | -31 | 28* | DNMT1 confirm=-1;Beacon interf=4
O=C(N/N=C/c1cccc([N+](=O)[O-])c1)c1ccc(Br)cc1 | 73* | 9 | -7 | 65* | 20 | 98* | 86* | -8 | -2 | 17*
c1ccc(-n2cnc3ccccc32)nc1 | -4 | -10 | 0 | -2 | 5 | -5 | . | . | . | .
SMILES | STEP block | HKDC1 inh | SUMO1-SIM PPI | LMPTP inh | DNMT1 block | Scp1 inh | Scp1 confirm | Scp-1 MG ctr | Scp1 DSF | STEP inh conf | others
CC(C)c1nc2oc3c(NCC4CCCO4)ncnc3c2c2c1CCC2 (stereo not drawn) | 1 | 35 | -1 | 0 | -3 | -4 | . | . | . | .
Cc1ccc(NC(=O)CN2C(=O)N/C(=C/c3ccco3)C2=O)cc1 | 5 | -2 | -4 | 45 | 85* | 76* | 18 | -19 | . | . | DNMT1 confirm=2;Beacon interf=-2
COCC1=C(C(=O)OC(C)OC(=O)OC(C)C)N2C(=O)[C@@H](NC(=O)/C(=N\OC)c3csc(N)n3)[C@H]2SC1 (stereo partly drawn) | 3 | -6 | 0 | 2 | -13 | -4 | . | . | . | .
Cc1ccc(/C=C/C(=O)OCC(=O)c2ccc3c(c2)NC(=O)CO3)o1 | 0 | -4 | -11 | 3 | -4 | -7 | . | . | . | .
CCCc1cc(=O)[nH]c(SCC(=O)N2CCCC2=O)n1 | 0 | -2 | 1 | 0 | -2 | 1 | . | . | . | .
CC(=O)c1c(C)[nH]c(C2=NNC(=NC(C)(C)C)SC2)c1C | 1 | -15 | -3 | 1 | -7 | -9 | . | . | . | .

Compound activity (PubChem)
